System: MS2 coat protein
Test: apparent Kd, MS2 coat protein; higher = weaker binding; RNA-MaP array; FMN 200 µM where present
Summary of the method: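 Designs on Illumina sequencing-chip clusters, transcribed by stalled E. coli RNA polymerase, were exposed to SNAP-549-labelled MS2 coat protein in doubling steps from 0.7 or 1.5 nM up to 3 µM, without and then with constant ligand. The buffer held 100 mM Tris-HCl pH 7.5, 80 mM KCl, 4 mM MgCl2, BSA, DTT, yeast tRNA and Tween-20. Apparent Kd values are medians of filtered per-cluster binding-curve fits to green signal normalised to red-channel RNA signal and control-cluster median Fmax.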

[1] = designed as: OFF switch for flavin mononucleotide, no ligand
[2] = ligand present: flavin mononucleotide, designed as: OFF switch for flavin mononucleotide
[3] = designed as: ON switch for flavin mononucleotide, no ligand
[4] = ligand present: flavin mononucleotide, designed as: ON switch for flavin mononucleotide

| Sequence | apparent Kd [1] | apparent Kd [2] | apparent Kd [3] | apparent Kd [4] |
| --- | --- | --- | --- | --- |
| UCCGGGUGCCAGAAGGGAGAUGGUUCGGAGGUCUCAGGAUAUGGCACAUGAGGAUCACCCAUGUGUUUACGUAAUUACAUGAGA | 0.0209 µM | 0.0216 µM |  |  |
| UCCUCUUUGAAGAAGGCGUGGCCAUGCAAGCCGCGAGGAUAUUCACAUGAGGAUCACCCAUGUGGAUUUCAGUCCGCUCAAAAC | 0.0134 µM | 0.068 µM |  |  |
| UCCUGACCGAGAGAUAGGAGUAGUAGAAGGCGACCGGUGCCAGAUGACAUGAGGAUCACCCAUGUCGAGGAUAUACUACAGAAU | 0.00699 µM | 0.00963 µM |  |  |
| UCCUUAAGUUAGGAUAUCGAUUGCUAUAGCAGAUGAGAAGGAGCCACAUGAGGAUCACCCAUGUCCUCACCUAU | 0.18 µM | 0.214 µM |  |  |
| UCCUUCUGUUGAGGAUAUGUAAGACAGCGGCUGCUAUUGCGGCCCGCUGAUACAGAAGGCAACAUGAGGAUCACCCAUGUUCAA | 0.0229 µM | 0.163 µM |  |  |
| UCCUUGUCCUGAGGAUAUCCGCGGUUCCCAAAAGGAGAAGGCAGGACAUGAGGAUCACCCAUGUACCCAGAACACGUGCAGAGU | 0.0146 µM | 0.0909 µM |  |  |
| UCGAUAAGGAGAGGAUAUGGACAUGAGGAUCACCCAUGUACAUGGGAAUAUAUUCUGAAUUUUUACUAGAAGGCUUACAUAAAU | 0.0208 µM | 0.0171 µM |  |  |
| UCGCUCCGUGUAGGAUAUCGCCGUUCUACUCGGCGAGAAGGACAUGAGGAUCACCCAUGUAUGUUAUUAUCACGUGUGGCGCGC | 0.0185 µM | 0.0295 µM |  |  |
| UCGCUGCGAGGAUAUACGUUUGCGCGCUUUCGUUUGCGCGUACAUGAGGAUCACCCAUGUAGAAGGCGCGCCGC | 0.0159 µM | 0.0159 µM |  |  |
| UCGGCGCGAGGAUAUACGUUUGCGCGUUUUCGUUUGCGCGUACAUGAGGAUCACCCAUGUAGAAGGCGCGCGGC | 0.0131 µM | 0.0134 µM |  |  |
| UCGGCGCGAGGAUAUACGUUUGCGCUUUUUCGUUUUUGCGUACAUGAGGAUCACCCAUGUAGAAGGCGCGCCGC | 0.0156 µM | 0.023 µM |  |  |
| UCGGCGCGAGGAUAUACGUUUGCUCUUUUUCGUUUUUGUGUACAUGAGGAUCACCCAUGUAGAAGGCGCGCCGC | 0.018 µM | 0.0637 µM |  |  |
| UCGGCGCGAGGAUAUGCGGUUUGUGCUUCGGGCCCUCGCGUACAUGAGGAUCACCCAUGUAGAAGGCGCGCCGC | 0.201 µM | 0.123 µM |  |  |
| UCGUAUACACAAGGAUAUCAAUGAUUUGUGGAUCCUACAUGAGGAUCACCCAUGUUUUUAUAUUGUGAGAAGGUGUAGUGUCUU |  |  | 0.507 µM | 0.684 µM |
| UCGUAUACACAAGGAUAUCAAUGGUUUGUAGAUCCUACAUGAGGAUCACCCAUGUUUUUAUAUUGUGAGAAGGUGUAGUGUCUU |  |  | 0.62 µM | 0.564 µM |
| UCGUAUACACAAGGAUAUCGAUGGCUUGUAGAUCCUACAUGAGGAUCACCCAUGUUUUUAUAUUGUGAGAAGGUGUAGUGUCUU |  |  | 1.17 µM | 1.91 µM |
| UCGUGAAGGACAGGAUAUGGACAUGAGGAUCACCCAUGUACAUGGGAAUGUAUACUGAAUUUGUACUAGAAGGGUUACAUAAAU | 0.0299 µM | 0.0206 µM |  |  |
| UCGUUGUCAGGAUAUCGUUAAUUUAAUUGUUUGUAUUAGUUCGAGAAGGGACAUGAGGAUCACCCAUGUUUGCU | 0.031 µM | 0.0868 µM |  |  |
| UCUACAUAAAUUCAUCAAUACAGUAAGGAUAUGAGAUACAUGAGGAUCACCCAUGUGCAUGUGAAUUAGAAGGUACAAUUAACU | 0.0144 µM | 0.012 µM |  |  |
| UCUAUGAAGAUUCGUCAAUACAGUUAGGAUAUGAGAUACAUGAGGAUCACCCAUGUGCAUGUGGAUUAGAAGGAACAAUUAUCU | 0.0332 µM | 0.0308 µM |  |  |
| UCUGGAGCAGGAUAUAUAUGACGUGCUUCGGCACGAAGAUCACAUGAGGAUCACCCAUGUAGAAGGGCUCCAGA | 0.109 µM | 0.946 µM |  |  |
| UCUUAUUGCAAGGAUAUGCAAUUUAUUUUUUAUGCAGAAGGUGCAACAUGAGGAUCACCCAUGUUUCCGGGCAU | 0.0138 µM | 0.0186 µM |  |  |
| UCUUUCCGGAAUAUAAGUUGACUUCAGGAUAUCACAUGAGGAUCACCCAUGUGAUGCUUUAUUGCUGAGAAGGGAAGUCAUACC | 0.0117 µM | 0.0386 µM |  |  |
| UCUUUGCUAUAUACAUGAGGAUCACCCAUGUCCACUGACAGACAGGAUAUCCUUAGAAACUAGCAGGAGAAGGGUCAGUCAUAC |  |  | 0.14 µM | 0.0748 µM |
| UGAAACUACGAGAAGGACAUGUGGUCCUUCAGUUACAUGAGGAUCACCCAUGUAGGAUAUCGUAGUUUCAGGAUCGUGAGAUCU | 0.0385 µM | 0.0127 µM |  |  |
| UGAAAUAGAGGAUAUACAUGAGGAUCACCCAUGUGAUCCUCCGGAGUAGGCCGUUUAUGUAGAAGGCUGAUGAA | 0.0489 µM | 0.0483 µM |  |  |
| UGAAAUCAUGUAGGAUAUGCAUGGCGAAGCUACGCAGAAGGACAUGAGGAUCACCCAUGUUAUGGCUACCCAGUUCGGUGGCAA | 0.0518 µM | 0.117 µM |  |  |
| UGAAAUCAUGUAGGAUAUGCAUGGCGAAGCUACGCAGAAGGACAUGAGGAUCACCCAUGUUCUAGCUACCGAGAACGGUGGCAA | 0.0209 µM | 0.109 µM |  |  |

| Sequence | apparent Kd [1] | apparent Kd [2] | apparent Kd [3] | apparent Kd [4] |
| --- | --- | --- | --- | --- |
| UGAAAUCAUGUAGGAUAUGCAUGGCGCAGCUACGCAGAAGGACAUGAGGAUCACCCAUGUUAUAGCUACCCAGUUCGGUGGCAA | 0.0307 µM | 0.173 µM |  |  |
| UGAAUCAAUACAGGAUAUGGUGACGCACAUGAGGAUCACCCAUGUCCGCAGCGUGCUCAGCACGCCCAGAAGGGUAUUGAUCCG |  |  |  | 0.0848 µM |
| UGACCCAUGACAUGAGAUGACAUGAGGAUCACCCAUGUUUACAAGGAUAUGUUGAUGAAACAUCAACAGAAGGUGUAAUGGGCU | 0.0298 µM | 0.158 µM |  |  |
| UGACUUAUAUAGAAGGGUAUGUGGGAAUUACAUGAGGAUCACCCAUGUUUUAUAGGAUAUGUAUAUAGUUUUUAAUCAAGUUUA | 0.0463 µM | 0.0377 µM |  |  |
| UGAGCCUCGUGAGGAUAUACAUGAGGAUCACCCAUGUAAAUGGAAGAACGGAGGAAACUCCGAAUGUAGAAGGCACGAGGCUCA | 0.145 µM | 0.773 µM |  |  |
| UGAGCCUCGUGAGGAUAUACAUGAGGAUCACCCAUGUAGUAAAGUGAACGGAGGAAACUCCGAAUGUAGAAGGCACGAGGCUCA | 0.0132 µM | 0.0858 µM |  |  |
| UGAGCGACCACAGGAUAUACUUGGGAAGACCGAGUAGAAGGGUGGAAGAGCGUGCAGUGACAUGAGGAUCACCCAUGUGGUUGU |  |  | 0.122 µM | 0.0822 µM |
| UGAUAACAUGUAGGAUAUGCAGCAUUGACCACUGCAGAAGGACAUGAGGAUCACCCAUGUAGUUGUACUAUGGGAUCACGCAAU | 0.419 µM | 0.194 µM |  |  |
| UGAUAGGACAGAGGAUAUACAGAUAGGAUCUACUAUCAAACAGUCCUAACAUGAGGAUCACCCAUGUAGAAGGCUGUCCUAUCU | 0.0209 µM | 0.0792 µM |  |  |
| UGAUAGGACAGAGGAUAUACGUGCUAGAGAUACUAGCAAAAUUUCCUCACAUGAGGAUCACCCAUGUAGAAGGCUGUCCUAUCG | 0.0176 µM | 0.453 µM |  |  |
| UGAUAGGACAGAGGAUAUACGUGCUAGAGAUACUAGCAAAUAAUCCUUACAUGAGGAUCACCCAUGUAGAAGGCUGUCCUAUCU | 0.0193 µM | 0.0474 µM |  |  |
| UGAUAGGACAGAGGAUAUGCCGAUAGGAUCUACUAUCGAAGAAUCCUCACAUGAGGAUCACCCAUGUAGAAGGCUGUCCUAUCU | 0.023 µM | 0.14 µM |  |  |
| UGAUAGGACAGAGGAUAUGCGUAUAGUUACCUCUACAUGAGGAUCACCCAUGUAGAAGGCUGUCCUAUCUAAGUCGGAAACGAC | 0.0058 µM | 0.00561 µM |  |  |
| UGAUAGGACAGAGGAUAUGCGUAUAGUUAUCUCUACAUGAGGAUCACCCAUGUAGAAGGCUGUCCUAUCUAAGUCGGAAACGAC | 0.00535 µM | 0.00522 µM |  |  |
| UGAUCGAGAGAUCUUAGAUUCUGGUAGGAUAUACAUUAUGUUUAAAAUACAUGAGGAUCACCCAUGUAGAAGGACUAGAGUCUA | 0.00676 µM | 0.0139 µM |  |  |
| UGAUCUAGCGGAGGAUAUACAUGAGGAUCACCCAUGUAGAUAUCAUGACCGUAGUCGUGUAUCGUGUAGAAGGCCGCUAGAUCU | 0.0127 µM | 0.024 µM |  |  |
| UGAUGUAAAGAGAAGGGCUACUGGUUGAAACCUGCGGCCUCUGGAACAUGAGGAUCACCCAUGUAGCAGGAUAUCUUUGCGUCA | 0.169 µM | 0.0314 µM |  |  |
| UGCAGCGUGCACAUGAGGAUCACCCAUGUGCCAGCGGACGCACAGGAUAUGCAAUCGUACGGCUAGCAGAAGGGUGGGUCUCAC |  |  | 0.0135 µM | 0.00713 µM |
| UGCAUGCUAGGAUAUACGGGACAUUAGGGUUUGUCGUGUGGACAUGAGGAUCACCCAUGUAGAAGGAGCGUGCU | 0.0495 µM | 0.207 µM |  |  |
| UGCAUGUAUGAGAAGGCUAAUUUGGACAUUAUUUAUGAUGAUGUUUAGGUUAGAGGAUAUUGGGACAUGAGGAUCACCCAUGUA | 0.0215 µM | 0.018 µM |  |  |
| UGCAUGUGAGGAUAUGUGUACUGUUUUUUGUUUAGAUGUACACAGAAGGCACAUGAGGAUCACCCAUGUAGUAC | 0.0958 µM | 0.0224 µM |  |  |
| UGCCGUUUAGGAUAUACAUGAGGAUCACCCAUGUGACACACAUAUUUUACAAAACCAUGUAGAAGGAAACGGCA | 0.104 µM | 0.512 µM |  |  |
| UGCGCCAGAGGAUAUCGGGCUCGCAACAUGAGGAUCACCCAUGUAGUAUGGUCUUAUUUUCGAGAAGGCUGUCGUU | 0.0209 µM | 0.0174 µM |  |  |
| UGCGUAUACGGAGGAUAUGUACAGGUCGCCGUACAUGAGGAUCACCCAUGUGCAGAAGGCCGUAGCGCUAAACUGGAUUGCAAU | 0.0114 µM | 0.0573 µM |  |  |
| UGCUAACUGUAGAAGGGUGACAUGAGGAUCACCCAUGUGCACGCGCGAUUUACGGCGCGCGUGCCACAGGAUAUACAGUCGAGU |  |  | 0.0283 µM | 0.0544 µM |
| UGCUACGUUUCGUAGCAGCUAGGUGAGGAUAUUCAAUUUUUCACAUGAGGAUCACCCAUGUAUGUGAAGAAGGCGCCUAGAAAC |  |  | 0.0116 µM | 0.00461 µM |
| UGCUACGUUUCGUAGCAGCUAGGUGAGGAUAUUCAAUUUUUCACAUGAGGAUCACCCAUGUAUGUGAAGAAGGCGCCUAGAAAU |  |  | 0.0128 µM | 0.0048 µM |

Reference: the EternaBench riboswitch data
